# Screening results deposited in PubChem by several laboratories.
# NF-kB expr up – compounds increasing NF-kB expression in human neuronal cells. NF-kB reporter expression; stronger effect = higher value. fold change at 12.5 µM. actives 1.6% (n = 190,000); in the data active means fold change above about 3.3
# p97 inhibitor – inhibitors of human p97 ATPase; inhibition, % at 8 µM; recombinant p97 ATPase, Kinase-Glo ATP luminescence, 3 h; AID 1481; actives 0.42% (n = 220,000); in the data active means inhibition above about 15%;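 further: 0% = DMSO vehicle and 100% = wells lacking enzyme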
# APP 5'UTR act – activates APP 5'UTR luciferase reporter | SH-SY5Y APP 5'UTR luciferase reporter, luminescence; zero percent = DMSO vehicle wells | activation, % at 2 µM | actives 1% (n = 190,000);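 active means activation above a set limit, based on mean plus 3 SD of controls, cut at about 140% in these data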
# Wee1 stabilizer – human Wee1 degradation inhibition, primary screen. HeLa Luc-Wee1K328M stability, luciferase luminescence; 100% = proteasome inhibitor MG132 effect. reporter increase, % at 5 µM. AID 1321. P30291. actives 1.2% (n = 220,000);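 active means activation above the mean of all tested compounds plus 3 SD, set per screening run, cut at about 8.8% in these data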;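 further: cells exposed to compound for 20 h before luminescence read; 0% = DMSO alone and 100% = MG132 at 30 µM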
# Mdm2 ligase inh – Mdm2 E3 ligase (human) inhibition; cell-based MDM2 ubiquitination luciferase reporter, 2 h; 0 = plate control, 100 = twice control, blank-subtracted; signal enhancement, % at 5 µM; actives 0.11% (n = 210,000); AID 1230;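 active means signal enhancement of 30% or more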;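 further: luminescence tracks abundance of the self-degrading MDM2-luciferase fusion protein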
# Target sequence (Q00987 whole entry, looked up, the tested form may be a part): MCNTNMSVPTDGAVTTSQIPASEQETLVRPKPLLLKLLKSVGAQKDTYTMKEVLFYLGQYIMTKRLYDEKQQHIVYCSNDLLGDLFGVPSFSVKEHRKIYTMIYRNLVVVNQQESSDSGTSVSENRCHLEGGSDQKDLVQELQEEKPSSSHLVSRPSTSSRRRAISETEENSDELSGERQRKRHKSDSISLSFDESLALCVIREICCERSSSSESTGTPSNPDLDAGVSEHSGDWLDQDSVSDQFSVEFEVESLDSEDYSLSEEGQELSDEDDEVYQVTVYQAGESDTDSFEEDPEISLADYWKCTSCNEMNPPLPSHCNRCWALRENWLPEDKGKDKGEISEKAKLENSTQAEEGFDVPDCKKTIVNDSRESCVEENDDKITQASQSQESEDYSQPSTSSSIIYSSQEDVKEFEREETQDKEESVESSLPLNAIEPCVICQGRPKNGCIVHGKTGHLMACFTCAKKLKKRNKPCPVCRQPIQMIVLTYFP
#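 Assay system: mammalian cells stably expressing self-ubiquitinating, self-degrading MDM2 E3–luciferase fusion. Quantity: 2000 cells in each well. Medium: DMEM culture medium. Compound dosing: single-point 5 µM. Timing: cell settling 4 h, compound treatment 2 h, both 37 °C. Technique: luciferase luminescence. Read-out basis: percent signal gain over controls, blank-subtracted. Benchmarks: plate controls and plate blanks.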
# STAT1 act – STAT1 signaling activation | NIH 3T3 STAT1-luciferase reporter, IFN-gamma, luminescence; 100% = IFN-gamma alone, no compound | activation (% of control), % at 5.5 µM | actives 2.6% (n = 200,000);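 active means activation above the screen-wide mean activation plus 3 SD, cut at about 130% in these data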;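 further: raw ratio to IFN-gamma control signal so 100% means no change and 0% no light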
# * marks the source's active call; other numbers are inactive results; / = no result shown. Only some compounds are listed: those with a hit (about 4.6% of all), similar ones and a draw of the others.
SMILES,NF-kB expr up,p97 inhibitor,APP 5'UTR act,Wee1 stabilizer,Mdm2 ligase inh,STAT1 act
CCOc1ccc(-c2nnc(-c3cccs3)o2)cc1,4.2*,-12,133,-2,-18,72
CC1CCc2nc(NC(=O)Nc3ccc4c(c3)OCO4)sc2C1 (stereo not drawn),2.1,4,37,0,-14,126
CCC(C)/C(C)=N/NC(=O)c1ccc(CSc2nc3ccccc3s2)cc1 (stereo not drawn),1.3,-4,46,3,2,130*
CNC(=O)CS(=O)(=O)CC(=O)Nc1cc(OC(C)C)c(Cl)cc1Cl,1,-2,1,-3,-10,101
Cc1ccc(CN(c2ccc(C(=O)N3CCOCC3)cc2)S(C)(=O)=O)cc1,1.2,0,31,10.0*,0,106
O=C(NCc1cccnc1)C(=O)NCC1OCCCN1S(=O)(=O)c1ccc(Cl)cc1 (stereo not drawn),0.95,3,-20,0,22,110
O=C1c2ccccc2-c2nnc(-c3ccc(F)cc3)cc21,4.5*,-1,144*,9.8*,-48,115
O=C(Nc1ccccc1-c1nc2ccccc2s1)c1ccco1,1.3,-8,13,-2,-24,100
COc1ccc(N2CCN(c3oc(COc4ccccc4Cl)nc3C#N)CC2)cc1,1.2,-4,-8,9.6*,-14,101
O=C(NCC1OCCCN1S(=O)(=O)c1cc(F)ccc1F)C(=O)NC1CCCCCC1 (stereo not drawn),1.1,-5,5,0,-18,138*
CC(C)C(=O)Nc1cccc(-c2nc3ccccc3o2)c1,1.6,-4,/,0,-8,120
CC1=NN(c2cccc(C(=O)O)c2)C(=O)/C1=C\C=C\c1ccco1,1.2,0,81,1,36*,95
COC(=O)c1ccc(Cn2c(O)c(N=NC(N)=S)c3ccccc32)o1,/,11,/,0,1,/
Cc1nc2ccc(NC(=O)CCS(=O)(=O)c3ccccc3)cc2s1,1.6,-9,-5,-5,-7,119
Cc1ccc(NCCC(=O)c2cccs2)cc1C,1.6,-1,82,0,-20,143*
Cc1ccc(S(=O)(=O)CCC(=O)Nc2ccc3nc(C)sc3c2)cc1,0.95,-8,12,11*,-5,95
Cc1ccsc1/C=N\NC(=O)c1n[nH]c2c1CCC2,4.8*,-10,26,4,-54,121
O=C(Nc1ccccc1)Nc1cccc(Cl)c1,1.7,3,41,0,-11,107
CN1C(=O)CSc2ccc(NC(=O)Nc3ccccn3)cc21,1.4,1,29,2,2,142*
O=C1Nc2ccc(Br)cc2C12NNc1ccccc1O2 (stereo not drawn),1.2,0,-11,5,4,100
CCOC(=O)N/N=C(/c1ccccc1)C1CCCCC1,1.3,3,12,5,-8,100
Cc1ccc(N(CC(=O)Nc2ccc(-c3nc4ccc(C)cc4s3)cc2)S(C)(=O)=O)cc1,1.9,-6,121,2,-23,140*
N#Cc1c(/N=C/c2ccco2)sc2c1CCCCC2,1.1,0,11,0,-56,138*
Cc1ccc(C)c(N(CC(=O)Nc2ccc(-c3nc4ccc(C)cc4s3)cc2)S(C)(=O)=O)c1,1.1,1,48,-2,-7,116
Cc1nc2cc(NC(=O)CCS(=O)(=O)c3ccccc3)ccc2s1,3.2,4,135,2,-14,150*
SMILES,NF-kB expr up,p97 inhibitor,APP 5'UTR act,Wee1 stabilizer,Mdm2 ligase inh,STAT1 act
Cc1ccc(NC(=O)CC2=NC(=O)C(CC(=O)Nc3ccccc3C)S2)cc1 (stereo not drawn),1.2,1,-26,0,-10,106
Nc1nc(CN2CCCCCC2)nc(Nc2ccccc2)n1,0.74,5,10,-1,8,98
O=C(O)CCn1cc(C(=O)O)c(-c2ccccc2)n1,/,5,/,5,-8,/
Cc1ccc(OCc2ccc(C(=O)N3CCOCC3)cc2)cc1C,1.8,-7,/,3,-29,142*
Cc1cccc(NC(=O)CSc2nc(C)c(Cc3ccccc3)c(=O)[nH]2)c1C,1.3,4,11,1,-3,103
O=C(N/N=C/c1c(Cl)cccc1Cl)c1n[nH]c2c1CCCC2,1.6,-1,46,10.0*,-15,128
O=c1c2ccccc2nc2c3ccccc3cnn12,1.7,5,35,4,-3,134*
Nc1cc(Cl)nc(N/N=C/c2c(O)ccc3ccccc23)n1,4.4*,9,18,4,-14,96
Cc1cc(C(=O)N/N=C/c2sccc2C)no1,1.5,2,9,3,2,101
CC(c1ccon1)N(C)Cc1cn(Cc2ccccc2)nc1-c1ccc2c(c1)OCO2 (stereo not drawn),0.67,0,-14,2,-23,102
COc1ccc(OC)c(NC(=O)/C=C/c2ccccc2[N+](=O)[O-])c1,0.67,2,29,0,-4,99
CC(=O)c1ccc(NC(=O)Nc2cccc(Cl)c2)cc1,3.6*,0,121,1,-17,120
C/C(=N\NC(=O)c1ccn[nH]1)c1cn(C)nc1C,1.8,4,55,4,/,129*
O=C(NN=C1CCCC1)c1n[nH]c2c1CCC2,/,3,-94,11*,/,115
CCOc1ccccc1NC(=O)c1ccc(S(=O)(=O)N2CCOCC2)cc1,1.2,3,14,11*,/,97
CC(=O)Nc1nc(-c2ccc3c(c2)OCO3)cs1,/,7,/,0,/,/
Cc1ccc(C)c(-n2nnnc2SCC(=O)NNC(=O)c2ccco2)c1,1.5,-2,14,2,-4,85
COc1ccc(/C(N)=N/OC(=O)c2ccc3c(c2)OCO3)cc1,2.9,9,60,-5,-3,113
Cc1ccc2nc(-c3ccc(NC(=O)CNC4CC4)cc3)sc2c1,5.3*,4,199*,2,-22,114
Cn1nc([N+](=O)[O-])nc1Sc1nnnn1-c1ccc(C(=O)O)cc1,0.96,6,9,-1,-4,96
N#Cc1c(/N=C/c2cccs2)sc2c1CCC2,1.2,4,46,-4,-29,140*
O=C(CCCOc1ccc(Cl)cc1Cl)Nc1ccc(O)cc1C(=O)O,/,3,/,-4,-4,/
